# Tests used:
# Eimeria tenella = assay: Inhibition Eimeria tenella growth; format: functional; details: read-out: MEC
# In short: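 E. tenella (Weybridge strain) grown in vitro in embryonic chick liver cells. Toxicity to the host liver cells was scored in the same culture system.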
# Gallus gallus [1] = species: Gallus gallus; assay: Number of chicks cleared of eimeria tenella lesions out of a group of 5 when given in the diet at 100 ppm; format: functional
# In short: (§1)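 One-week-old chicks were given a simultaneous infection of E. tenella (Weybridge strain) and E. acervulina (Ongar strain). Infection took place 1 day after medication began. Compound was mixed into the diet and fed ad libitum until the end of the test.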
# Gallus gallus [2] = species: Gallus gallus; assay: Number of chicks cleared of eimeria tenella lesions out of a group of 5 when given in the diet at 200 ppm; format: functional
# In short: (§2)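 One-week-old chicks infected with E. tenella (Weybridge strain) together with E. acervulina (Ongar strain) one day after medication began. Compound mixed into the diet and fed ad libitum until the end of the test.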
# Gallus gallus [3] = species: Gallus gallus; assay: Number of chicks cleared of eimeria tenella lesions out of a group of 5 when given in the diet at 25 p.p.m.; format: functional; in short: as §1
# Gallus gallus [4] = species: Gallus gallus; assay: Number of chicks cleared of eimeria tenella lesions out of a group of 5 when given in the diet at 50 p.p.m.; format: functional; in short: as §1
# Gallus gallus [5] = species: Gallus gallus; assay: Number of chicks cleared of eimeria tenella lesions out of a group of 5 when given in the diet at 100 p.p.m.; format: functional; in short: as §1
# Gallus gallus [6] = species: Gallus gallus; assay: Number of chicks cleared of eimeria tenella lesions out of a group of 5 when given in the diet at 200 p.p.m.; format: functional; in short: as §1
# Gallus gallus [7] = species: Gallus gallus; assay: Number of chicks cleared of Eimeria tenella lesions out of a group of 5 when given in a diet of 400 ppm; format: functional; in short: as §1
# Gallus gallus [8] = species: Gallus gallus; assay: Number of chicks cleared of eimeria tenella lesions out of a group of 5 when given in the diet at 400 ppm; format: functional; in short: as §1
# Gallus gallus [9] = species: Gallus gallus; assay: Number of chicks cleared of eimeria tenella lesions out of a group of 5 when given in the diet at 400 p.p.m.; format: functional; in short: as §1
# Gallus gallus [10] = species: Gallus gallus; assay: Number of chicks out of a group of five that died due to toxicity when given in the diet at 100 ppm; format: organism-based; details: chicken, in vivo, po; in short: as §2
# Gallus gallus [11] = species: Gallus gallus; assay: Number of chicks out of a group of five that died due to toxicity when given in the diet at 200 ppm; format: organism-based; details: chicken, in vivo, po; in short: as §2
# Gallus gallus [12] = species: Gallus gallus; assay: Number of chicks out of a group of five that died due to toxicity when given in the diet at 400 ppm; format: organism-based; details: chicken, in vivo, po; in short: as §2
compound,measurement,setting,value
CSc1ncnc2c1ncn2[C@@H]1O[C@H](CO)[C@@H](O)[C@@H]1O,minimal effective concentration,Eimeria tenella,> 20 µg/mL
CCSc1ncnc2c1ncn2[C@@H]1O[C@H](CO)[C@@H](O)[C@H]1O,minimal effective concentration,Eimeria tenella,1.25 µg/mL
CCCCCSc1ncnc2[nH]cnc12,minimal effective concentration,Eimeria tenella,20 µg/mL
CSc1nc(C)nc2c1ncn2C1O[C@H](CO)[C@@H](O)[C@H]1O (stereo partly specified),minimal effective concentration,Eimeria tenella,> 25 µg/mL
CSc1ncnc2c1nnn2[C@@H]1O[C@H](CO)[C@@H](O)[C@H]1O,minimal effective concentration,Eimeria tenella,1.25 µg/mL
CCCCSc1ncnc2c1cnn2C1O[C@H](CO)[C@@H](O)[C@H]1O (stereo partly specified),No. of chicks,Gallus gallus [1],1
same,No. of chicks,Gallus gallus [2],5
same,No. of chicks,Gallus gallus [3],0
same,No. of chicks,Gallus gallus [4],0
same,minimal effective concentration,Eimeria tenella,0.019 µg/mL
Sc1ncnc2nc[nH]c12 [MERCAPTOPURINE ANHYDROUS],minimal effective concentration,Eimeria tenella,> 20 µg/mL
CSc1nc(N)nc2c1ncn2[C@@H]1O[C@H](CO)[C@@H](O)[C@H]1O,minimal effective concentration,Eimeria tenella,50 µg/mL
CCCCCSc1ncnc2c1ncn2C1O[C@H](CO)[C@@H](O)[C@H]1O (stereo partly specified),minimal effective concentration,Eimeria tenella,> 50 µg/mL
CCSc1ncnc2c1cnn2C1O[C@H](CO)[C@@H](O)[C@H]1O (stereo partly specified),No. of chicks,Gallus gallus [5],5
same,No. of chicks,Gallus gallus [3],2
same,No. of chicks,Gallus gallus [4],5
same,minimal effective concentration,Eimeria tenella,0.31 µg/mL
same,No. of chicks,Gallus gallus [6],5
CSc1ncnc2c1ncn2[C@H]1C[C@H](O)[C@@H](CO)O1,minimal effective concentration,Eimeria tenella,50 µg/mL
OC[C@H]1OC(n2ncc3cncnc32)[C@H](O)[C@@H]1O (stereo partly specified),minimal effective concentration,Eimeria tenella,1.3 µg/mL
same,No. of chicks,Gallus gallus [6],1
CSc1nc(SC)c2ncn(C3O[C@H](CO)[C@@H](O)[C@H]3O)c2n1 (stereo partly specified),minimal effective concentration,Eimeria tenella,> 50 µg/mL
CSc1ncnc2c1ncn2[C@@H]1O[C@H](CO)[C@@H](O)[C@H]1O,minimal effective concentration,Eimeria tenella,0.31 µg/mL
Nc1nc(=S)c2ncn([C@@H]3O[C@H](CO)[C@@H](O)[C@H]3O)c2[nH]1 [THIOGUANOSINE],minimal effective concentration,Eimeria tenella,> 50 µg/mL
CCSc1[nH]cnc2nncc1-2,No. of chicks,Gallus gallus [7],0
Sc1ncnc2[nH]ncc12 [TISOPURINE],No. of chicks,Gallus gallus [8],0
same,minimal effective concentration,Eimeria tenella,> 20 µg/mL
CCCCCCSc1ncnc2c1cnn2C1O[C@H](CO)[C@@H](O)[C@H]1O (stereo partly specified),No. of chicks,Gallus gallus [1],2
same,No. of chicks,Gallus gallus [2],5
same,No. of chicks,Gallus gallus [3],0
same,No. of chicks,Gallus gallus [4],0
same,minimal effective concentration,Eimeria tenella,0.019 µg/mL
OC[C@H]1OC(n2ncc3c(S)ncnc32)[C@H](O)[C@@H]1O (stereo partly specified),minimal effective concentration,Eimeria tenella,0.31 µg/mL
same,No. of chicks,Gallus gallus [6],2
C=CCSc1ncnc2c1cnn2C1O[C@H](CO)[C@@H](O)[C@H]1O (stereo partly specified),No. of chicks,Gallus gallus [1],5
same,No. of chicks,Gallus gallus [2],5
same,No. of chicks,Gallus gallus [3],1
same,No. of chicks,Gallus gallus [4],2
same,minimal effective concentration,Eimeria tenella,0.019 µg/mL
CSc1ncnc2[nH]cnc12,minimal effective concentration,Eimeria tenella,> 20 µg/mL
COC(=O)CSc1ncnc2c1cnn2C1O[C@H](CO)[C@@H](O)[C@H]1O (stereo partly specified),No. of chicks,Gallus gallus [2],0
same,minimal effective concentration,Eimeria tenella,20 µg/mL
OC[C@H]1OC(n2ncc3c(SC4CCCC4)ncnc32)[C@H](O)[C@@H]1O (stereo partly specified),No. of chicks,Gallus gallus [2],1
same,minimal effective concentration,Eimeria tenella,5 µg/mL
CSc1[nH]cnc2nncc1-2,minimal effective concentration,Eimeria tenella,20 µg/mL
CSc1ncnc2c1cnn2C1O[C@H](CO)[C@@H](O)[C@H]1O (stereo partly specified),No. of chicks,Gallus gallus [5],2
same,No. of chicks,Gallus gallus [3],0
same,No. of chicks,Gallus gallus [9],1
same,No. of chicks,Gallus gallus [4],2
same,No. of chicks,Gallus gallus [10],1
same,No. of chicks,Gallus gallus [11],2
same,No. of chicks,Gallus gallus [12],4
same,minimal effective concentration,Eimeria tenella,0.03 µg/mL
same,No. of chicks,Gallus gallus [6],3
C/C=C/CSc1ncnc2c1cnn2C1O[C@H](CO)[C@@H](O)[C@H]1O (stereo partly specified),No. of chicks,Gallus gallus [1],4
same,No. of chicks,Gallus gallus [2],5
same,No. of chicks,Gallus gallus [3],0
same,No. of chicks,Gallus gallus [4],0
same,minimal effective concentration,Eimeria tenella,0.019 µg/mL
CSc1nccc2c1ncn2C1O[C@H](CO)[C@@H](O)[C@H]1O (stereo partly specified),minimal effective concentration,Eimeria tenella,> 20 µg/mL
CC(C)Sc1ncnc2c1cnn2C1O[C@H](CO)[C@@H](O)[C@H]1O (stereo partly specified),No. of chicks,Gallus gallus [9],0
same,minimal effective concentration,Eimeria tenella,0.019 µg/mL
CCCSc1ncnc2c1cnn2C1O[C@H](CO)[C@@H](O)[C@H]1O (stereo partly specified),No. of chicks,Gallus gallus [5],1
same,No. of chicks,Gallus gallus [3],0
same,No. of chicks,Gallus gallus [4],0
same,minimal effective concentration,Eimeria tenella,0.019 µg/mL
same,No. of chicks,Gallus gallus [6],4
CCSc1[nH]cnc2ncnc1-2,minimal effective concentration,Eimeria tenella,> 20 µg/mL
OC[C@H]1O[C@@H](n2cnc3c(S)ncnc32)[C@H](O)[C@@H]1O [THIOINOSINE],minimal effective concentration,Eimeria tenella,> 20 µg/mL
CCOP(=O)(CCSc1ncnc2c1cnn2C1O[C@H](CO)[C@@H](O)[C@H]1O)OCC (stereo partly specified),No. of chicks,Gallus gallus [2],1
same,minimal effective concentration,Eimeria tenella,5 µg/mL
CCCCCSc1[nH]cnc2nncc1-2,minimal effective concentration,Eimeria tenella,5 µg/mL
CCCCCSc1ncnc2c1cnn2C1O[C@H](CO)[C@@H](O)[C@H]1O (stereo partly specified),No. of chicks,Gallus gallus [1],3
same,No. of chicks,Gallus gallus [2],5
same,No. of chicks,Gallus gallus [3],0
same,No. of chicks,Gallus gallus [4],0
same,minimal effective concentration,Eimeria tenella,0.31 µg/mL
CC(=O)CSc1ncnc2c1cnn2C1O[C@H](CO)[C@@H](O)[C@H]1O (stereo partly specified),No. of chicks,Gallus gallus [2],0
same,minimal effective concentration,Eimeria tenella,> 20 µg/mL
CCCCCCCSc1ncnc2c1cnn2C1O[C@H](CO)[C@@H](O)[C@H]1O (stereo partly specified),minimal effective concentration,Eimeria tenella,0.31 µg/mL
same,No. of chicks,Gallus gallus [6],1

# Source: ChEMBL document CHEMBL1121928, “Pyrazolo[3,4-d]pyrimidine ribonucleosides as anticoccidials. 1. Synthesis and activity of some nucleosides of purines and 4-(alkylthio)pyrazolo[3,4-d]pyrimidines” (J Med Chem, 1982)
